Screening results (PubChem BioAssay)
EWS-Fli inh: inhibitors of EWS/Fli oncoprotein transcriptional activity; A673 NR0B1-luciferase reporter, viability-normalised; inhibition, % at 12.6 µM; 350,000 compounds, 0.67% hits; AID 651661;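 active means mean inhibition of at least 50% after viability correction, with every replicate also passing that limit; inconclusive means mean reaches 50% but only one of two replicates passes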;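 further: firefly luciferase signal divided by Alamar Blue viability fluorescence both relative to DMSO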
FN deposition inh: fibronectin deposition inhibition; AH1F fibroblasts, Alexa488-fibronectin deposition fluorescence, overnight; inhibition, % at 12.6 µM; 350,000 compounds, 0.086% hits; AID 743247;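 active means mean inhibition across replicates of 30% or more, regardless of how many single replicates reach that level; inconclusive means mean under 30% yet at least half of replicates reach 30%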;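 further: positive control wells lacked labelled fibronectin entirely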
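Material – AH1F fibroblast monolayer, labelled fibronectin deposition · Reagent – labelled fibronectin 24 nM · Timing – 1 h adhesion, overnight exposure · Measured by – fluorescence at 485 nm excitation, 525 nm emission · Read-out – inhibition of fibronectin deposition signal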
Glyco luc inh: N-linked glycosylation inhibition | D54 ERlucT glycosylation luciferase reporter, 24 h; percent of 100 nM tunicamycin response | AID 588692 | reporter increase, % at 12.5 µM | 360,000 compounds, 0.23% hits;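 active means mean luciferase reporter signal, scaled so untreated is 0 and the glycosylation-blocking control 100, at or above a set limit in every replicate; inconclusive means mean reaches the limit but not every replicate does; inactive means mean below the limit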;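 further: luciferase carries N-glycosylation sites so blocking glycosylation raises the light; 0% = median of neutral control wells and 100% = median of 100 nM tunicamycin wells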
HIV Env fusion: HIV envelope-mediated fusion inhibition | HeLa-JRFL Env/CEM21 cell fusion, luciferase | inhibition, % at 12.3 µM | 360,000 compounds, 1.1% hits | AID 651610;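 active means mean replicate inhibition score of at least 50 and every replicate individually at or above 50; inconclusive means only one of the two criteria met; inactive means mean below 50 and not all replicates reaching 50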;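 further: 0% = plate neutral controls and 100% = maraviroc near 300 nM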
AF4-AF9 inh: inhibitors of human MLL-AF4/AF9 interaction; inhibition, % at 10 µM; P42568; 350,000 compounds, 0.47% hits; AlphaScreen, biotin-AF4 peptide binding to FLAG-AF9; AID 651704;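 active means every replicate reaching a set inhibition limit, whatever the replicate mean, cut at about 25% in these data; inconclusive means mean inhibition reaches that limit but some replicates miss it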;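 further: 0% = plate neutral control median and 100% = total signal loss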
Target sequence (P42568 whole entry, looked up): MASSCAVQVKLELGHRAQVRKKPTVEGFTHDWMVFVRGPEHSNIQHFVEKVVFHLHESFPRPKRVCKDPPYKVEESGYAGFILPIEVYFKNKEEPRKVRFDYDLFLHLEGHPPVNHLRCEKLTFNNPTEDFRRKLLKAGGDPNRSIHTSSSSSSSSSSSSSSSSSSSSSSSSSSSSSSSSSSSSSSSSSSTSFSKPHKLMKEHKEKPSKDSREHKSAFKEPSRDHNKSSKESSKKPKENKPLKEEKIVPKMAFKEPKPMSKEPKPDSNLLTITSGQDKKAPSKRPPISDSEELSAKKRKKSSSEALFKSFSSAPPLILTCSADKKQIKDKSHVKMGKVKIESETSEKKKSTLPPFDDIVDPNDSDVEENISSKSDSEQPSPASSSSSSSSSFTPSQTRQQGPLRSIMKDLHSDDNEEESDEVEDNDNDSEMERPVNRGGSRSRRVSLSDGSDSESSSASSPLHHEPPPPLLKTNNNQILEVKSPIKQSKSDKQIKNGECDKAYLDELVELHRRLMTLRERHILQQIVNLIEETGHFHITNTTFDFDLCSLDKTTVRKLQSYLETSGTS
PAX8 inh HTS: lowers PAX8-driven luciferase in RMG-I cells | RMG-I TPO-luciferase reporter, SteadyGlo, 24 h | inhibition, % at 12.6 µM | 360,000 compounds, 1.2% hits | AID 652154;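 active means mean replicate inhibition at least 60% with every replicate also reaching 60%; inconclusive means only one of the two criteria is met; inactive means mean below 60% and not all replicates reaching 60%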;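 further: luciferase light reporting Pax8 driven TPO promoter activity; plate controls were median of neutral control wells for no effect and mitoxantrone controls for full effect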
AlphaScreen intf: counter-screen: AlphaScreen signal interference; AC50, µM (highest dose often 12 µM), without a hit: at the top dose activity change, negative = inhibition; AID 720494; signal luminescence; shares compounds with AF4-AF9 inh; 530 compounds, 45% hits; cut-off not given, nearly all actives have AC50 up to about 14 µM
Numbers without * were called inactive; i = inactive; ? = inconclusive; . = no result shown; [ ] = dose if it differs, or a comment. Compounds with a hit are over-represented: about 2.5% of the library has one in this group of screens.

SMILES | EWS-Fli inh | FN deposition inh | Glyco luc inh | HIV Env fusion | AF4-AF9 inh | PAX8 inh HTS | AlphaScreen intf
C#CCOCCOCCOCCNc1nc(N2CCN(C(=O)[C@H](CCCCN)n3cc(CN)nn3)CC2)nc(N2CCN(C(=O)[C@H](CCCN=C(N)N)n3cc(C(N)[C@H](C)CC)nn3)CC2)n1 (stereo partly drawn) | -3 | 7 | -1 | 0 | 45* | -12 | -10%
c1cc2c3c(cccc3c1)NC(c1ccc3c(c1)OCO3)N2 | -13 | 1 | -2 | -14 | 34* | 17 | 0%
CO[C@H]1CN(C)C(=O)c2cc(NC(=O)CC(F)(F)F)ccc2OC[C@H](C)N(C(=O)C2CCCCC2)C[C@@H]1C | . | -5 | . | . | 0 | -10 | .
CCC(=O)N1C[C@@H](C)[C@H](OC)CN(C)C(=O)c2ccc(NC(=O)Nc3cccc(F)c3)cc2OC[C@H]1C | -1 | 7 | . | . | 3 | . | .
Cn1ccc2c(/C=C/c3ccc(F)cc3)cc3c(c21)C1CCC3C1 (stereo not drawn) | 3 | 3 | 4 | -7 | 44* | 16 | 9%
O=C(Nc1cc(S(=O)(=O)N2CCOCC2)ccc1N1CCCC1)c1ccc(Cl)cc1 | 6 | . | 11 | -162 | 0 | 13 | .
COc1cc(OC)c2c(-c3ccccc3)cc(=O)oc2c1C(CCN1CCOCC1)c1ccc(N(C)C)cc1 (stereo not drawn) | -4 | -11 | -9 | -28 | 39* | 4 | -20%
CCc1ccc(-c2nc(CSCC(=O)N3CCN(c4ncccn4)CC3)c(C)o2)cc1 | 82* | 4 | 0 | 28 | -10 | 20 | 0%
COc1cc(OC)c2c(-c3ccccc3)cc(=O)oc2c1C(CCN1CCCCC1)c1ccc2c(c1)OCO2 (stereo not drawn) | 27 | 8 | -5 | -101 | 36* | 19 | -28%
C#CCOCCOCCOCCNc1nc(N2CCN(C(=O)[C@H](CCCCN)n3cc([C@@H](N)C(C)CC)nn3)CC2)nc(N2CCN(C(=O)[C@H](CCCCN)n3cc([C@@H](N)CC(C)C)nn3)CC2)n1 (stereo partly drawn) | -3 | -1 | 1 | -9 | 56* | -12 | -3%
C#CCOCCOCCOCCNc1nc(N2CCN(C(=O)[C@H](CCCCN)n3cc(CN)nn3)CC2)nc(N2CCN(C(=O)[C@H](CC(N)=O)n3cc(C(N)[C@H](C)CC)nn3)CC2)n1 (stereo partly drawn) | 2 | 3 | 1 | 5 | ? | -2 | -13%
CN(C)c1ccc(C=c2c3ccccc3n3c2c2ccccc2[n+]3C)cc1 | 8 | 0 | -4 | 58* | 51* | 88* | 3.5µM*
Cc1oc(-c2cccc3ccccc23)nc1CN1CCN(c2ncnc3ccccc23)CC1 | 20 | -2 | -3 | 28 | 22 | 25 | -10%
COc1ccccc1NC(=O)NC1CCCc2ccccc21 (stereo not drawn) | 12 | 7 | -3 | 5 | -3 | 22 | .
CCCC(=O)Nc1ccc2c(c1)C(=O)N(C)C[C@H](OC)[C@H](C)CN(Cc1ccc(-c3ccccn3)cc1)[C@@H](C)CO2 | 3 | 11 | . | . | 4 | 25 | .
Cc1cc(C)c2sc(N(CCCN(C)C)C(=O)c3ccc(S(=O)(=O)N4CCCc5ccccc54)cc3)nc2c1 | 32 | . | -7 | -11 | 56* | 18 | -18%
C[C@@H]1CN([C@@H](C)CO)C(=O)c2cc(NS(=O)(=O)c3ccc(F)cc3)ccc2O[C@@H](C)CCCCO[C@@H]1CN(C)C(=O)CCC(F)(F)F | -4 | -4 | . | -51[16.7 µM] | 3 | -9 | .
COc1cc(OC)c2c(c1C(CCN1CCOCC1)c1ccc(N(C)C)cc1)OC(=O)CC2c1ccc(N(C)C)cc1 (stereo not drawn) | 4 | -6 | -2 | 13 | 65* | 4 | 13µM*
CO[C@@H]1CN(C)C(=O)c2cc(NC(C)=O)ccc2OC[C@H](C)N(Cc2cccc(F)c2)C[C@H]1C | 5 | 13 | . | 9[16.7 µM] | 3 | 6 | .
C/C(=N\Nc1nc2ccccc2[nH]1)c1ccc2c(c1)OCO2 | -46 | . | -3 | -7 | 33* | -22 | -34%
CCCNC(=O)N1CC2(CCN(C(=O)C3CCC3)CC2)c2c([nH]c3cc(OC)ccc23)[C@H]1CO | 10 | . | . | . | 2 | . | .
O=C(NCCN1CCOCC1)c1cccc(S(=O)(=O)N2CCCCC2)c1 | -3 | -3 | 1 | 15 | -1 | 8 | .
COCCCNCC(O)COc1cccc2[nH]c(C)cc12 (stereo not drawn) | -3 | . | 1 | 10 | 52* | 2 | -22%
COc1ccc2c(C)cc(=O)oc2c1 | -3 | -10 | 2 | -68 | -1 | -12 | .
C[C@H](CO)N1C[C@H](C)[C@H](CN(C)Cc2ccccc2C(=O)O)Oc2ncc(C3=CCCC3)cc2C1=O | -4 | 1 | . | -34[16.7 µM] | -5 | -21 | .
SMILES | EWS-Fli inh | FN deposition inh | Glyco luc inh | HIV Env fusion | AF4-AF9 inh | PAX8 inh HTS | AlphaScreen intf
C#CCOCCOCCOCCNc1nc(N2CCN(C(=O)C([C@@H](C)O)n3cc([C@@H](N)CCCCN)nn3)CC2)nc(N2CCN(C(=O)C([C@@H](C)O)n3cc([C@@H](N)CCCCN)nn3)CC2)n1 (stereo partly drawn) | -9 | -9 | 4 | . | 39* | -8 | 17%
CC(=O)c1ccc(NC(=O)Nc2ccc([N+](=O)[O-])cc2)cc1 | -13 | 1 | 1 | 11 | 1 | 16 | .
CCN(CCCNc1cc2c(c(N)c1S(=O)(=O)O)C(=O)c1ccccc1C2=O)c1ccccc1 | -5 | -15 | -4 | 0 | 61* | 38 | 7.6µM*
c1ccc(C2=Nn3c(nnc3-c3ccccn3)SC2)cc1 | . | 6 | 0 | -53 | . | 0 | .
CN(C)CC(=O)N1CC2(C1)[C@@H](c1ccccc1)[C@@H](CO)N2C(=O)C1CCCC1 | -10 | 12 | . | 10[16.7 µM] | -2 | -24 | .
CN(C)c1ccc(C=c2c3cc(O)ccc3n3c2cc(-c2ccccc2)[n+]3C)cc1 | -2 | 9 | 19 | 64* | 78* | 73* | 2.5µM*
CC=Cc1ccc2n(c1=O)C[C@@H]1[C@@H](CO)[C@H](C(=O)NCc3ccncn3)N(C(=O)NC3CCCC3)[C@H]21 (mixture of isomers) | -2 | . | . | 35[16.7 µM] | -2 | -6 | .
COc1cccc(-c2cn(CC[C@@H]3CC[C@H](NC(=O)CN(C)C)[C@H](CO)O3)nn2)c1 | -5 | -4 | . | 6[16.7 µM] | -2 | -4 | .
